# OPRM1-OPRD1 inv: inverse agonists of human mu-delta opioid receptor heterodimerization | 340,000 tested, 0.21% active | cell-based MOR-DOR heterodimer luminescence, inverse agonism | P35372+P41143 | inhibition, % at 9.3 µM; in the data active = inhibition above about 22%, passing the limit was not always enough;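 also: 0% = cells with DMSO and 100% = wells without cells with DMSO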
# HTR5A ag: counter-screen for OPRM1-OPRD1 agonists: human HTR5A agonism. activation, % at 9.3 µM. HTR5A agonist assay, luminescence, cell-based. P47898. AID 504692. 340,000 tested, 0.61% active; in the data active = activation mostly above about 9.5%, no sharp cut-off; inactive = mostly below about 7.6%;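 also: 0% = cells with vehicle only and 100% = reference agonist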
# Target sequence (P47898 whole entry, looked up): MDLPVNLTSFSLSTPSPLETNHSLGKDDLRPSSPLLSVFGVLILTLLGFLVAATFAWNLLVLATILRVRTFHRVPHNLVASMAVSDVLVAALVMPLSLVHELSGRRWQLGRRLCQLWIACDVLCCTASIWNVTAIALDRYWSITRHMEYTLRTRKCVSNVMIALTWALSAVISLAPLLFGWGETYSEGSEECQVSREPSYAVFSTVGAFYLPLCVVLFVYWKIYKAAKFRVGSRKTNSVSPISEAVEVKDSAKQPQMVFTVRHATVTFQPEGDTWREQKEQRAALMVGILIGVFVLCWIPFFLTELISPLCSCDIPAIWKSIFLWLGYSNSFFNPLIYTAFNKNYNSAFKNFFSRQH
# Hep lipid drop: modulators of hepatic lipid droplet formation; 240,000 tested, 0.4% active; AML12 mouse hepatocytes, oleate lipid droplets, BODIPY imaging; inhibition, % at 6.5 µM;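 active = lipid droplet intensity inhibited by at least 50%, with more than 500 cells counted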
#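 Assay system: AML12 hepatocytes (mouse); Probe or stimulus: oleic acid at 100 µM to induce lipid droplet formation; Dosing: compound at 6.5 µM only; Schedule: compound with oleate, overnight; Detection: fluorescence imaging, 20x objective, two fields per well; Measure: % inhibition of lipid droplet signal.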
# OPRM1-OPRD1 ag: agonists of human mu-delta opioid receptor heterodimerization. P35372+P41143. cells, OPRM1-OPRD1 heterodimerization, luminescence. activation, % at 9.3 µM. 340,000 tested, 0.3% active. AID 504326; in the data active = activation above about 18%;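 also: 0% = vehicle-treated cells and 100% = reference agonist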
# HTR5A inv ctr: counter-screen for OPRM1-OPRD1 inverse agonists: human HTR5A inverse agonism; P47898; HTR5A cell line, luminescence; inhibition, % at 9.3 µM; 340,000 tested, 0.083% active; in the data active = inhibition mostly above about 23%, no sharp cut-off; inactive = mostly below about 18%;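 also: 0% = cells with DMSO and 100% = no-cell wells with DMSO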
# Hep lipid conf: hepatic lipid droplet formation inhibition, confirmed. inhibition, % at 5.2 µM. 870 tested, 65% active. AML12 mouse hepatocytes, BODIPY lipid droplet imaging; droplets induced with 100 µM oleic acid. shares compounds with Hep lipid drop;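 active = inhibition of lipid droplet metric at least 50%, with more than 300 cells in each of four replicates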;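 also: plate controls were DMSO with oleic acid for no effect and 5 µM Triacsin-C for full effect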
# AML12 cytotox: toxic to AML12 mouse hepatocytes in counter-screen | z-score at 5 µM | shares compounds with Hep lipid drop | 870 tested, 3% active | DAPI nuclear morphology cytotoxicity imaging; active compounds read high; cells fed 100 µM oleate overnight; in the data active = z-score above about 6.3;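 also: compound exposure lasted overnight at 37 °C before fixation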
# AML12 tox ATP: AML12 hepatocyte cytotoxicity, confirmed. shares compounds with Hep lipid drop. AML12 mouse hepatocyte viability, ATP luminescence; cells loaded with 100 µM oleic acid. 530 tested, under 10 active. cytotoxicity, % at 50 µM. AID 463219;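 active = cytotoxicity above 50% in each of four replicates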;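 also: compound exposure lasted overnight at 37 °C before the ATP read; 0% = DMSO-treated cells and 100% = wells with no cells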
# Starred values were filed as active, the others as inactive; nt = not tested or not shown. Hits are enriched below; roughly 1.4% of the tested compounds scored in any of these assays.
SMILES,OPRM1-OPRD1 inv,HTR5A ag,Hep lipid drop,OPRM1-OPRD1 ag,HTR5A inv ctr,Hep lipid conf,AML12 cytotox,AML12 tox ATP
C/C=C(/C)C(=O)O[C@@H]1[C@H](OC(=O)C=C(C)C)c2c(ccc3ccc(=O)oc23)OC1(C)C,8,-1,54*,-1,2,-32,-0.54,nt
CCCCN(CCCNC(=O)Cn1nc(CC)n2c(cc3sc(C)cc32)c1=O)Cc1ccccc1,14,1,69*,-3,-2,89*,-0.5,15
CCSc1nc2c(c(=O)[nH]c(=O)n2C)n1CC(O)COc1ccccc1 (stereo not given),-3,-3,20,1,-8,nt,nt,nt
COc1n[nH]c(C(=O)Nc2cc(F)ccc2C)c1[N+](=O)[O-],8,0,55*,-1,-24,9,-0.67,nt
O=C(CNc1ccccc1)N/N=C/c1cn(-c2ccccc2)nc1-c1ccccc1,7,0,58*,-1,-16,38,0.37,nt
c1ccc(Oc2cccc(CN3CCCCC3)c2)cc1,-5,3,56*,1,-7,-4,0.1,nt
CCn1c(=O)n(CC)c2cc(N)ccc21,-1,1,54*,0,-4,23,-0.51,nt
Nc1nc(N)c2[nH]c(=S)[nH]c2n1,3,-4,nt,-1,14,nt,nt,nt
CCOC(=O)c1ccc(N2CCN(c3ccc(F)cc3)CC2)c(NC(=O)Nc2cccc(OC)c2)c1,-3,8,3,0,-21,nt,nt,nt
COC(=O)c1cccc(NC(=O)CCN2C(=O)C3CC=CCC3C2=O)c1 (stereo not given),1,-3,nt,0,13,nt,nt,nt
Cc1ccc(C(=O)Nc2cccc(C(F)(F)F)c2)cc1NC(=O)c1[nH]cnc1C(N)=O,-8,6,nt,1,-14,nt,nt,nt
CCc1nn(CC(=O)NCCCN(CC)Cc2ccccc2)c(=O)c2cc3sccc3n12,-12,-4,-30,2,11,nt,nt,nt
O=[N+]([O-])c1cc(S(=O)(=O)N2CCCCC2)ccc1NCCN1CCOCC1,9,1,-17,-2,-3,nt,nt,nt
O=C(Nc1cccc(Cl)c1)N1CCCC1,-3,-2,-4,1,3,nt,nt,nt
CCOc1ccc(CCNC(=O)COC(=O)/C=C/c2ccc(OCC#N)c(OC)c2)cc1OCC,10,1,63*,-2,13,103*,-0.32,1
COC(=O)C1=C(C(=O)OC)SC(=C2C(=S)C(C)(C)N(C(=O)C(C)C)c3ccccc32)S1,7,4,57*,-1,7,102*,0.57,17
CCOc1ccc(CN(C)CC(=O)NNC(=O)c2ccc(Cl)cc2)cc1OC,5,0,0,-1,-1,nt,nt,nt
COc1ccc2c(=O)c3c(=O)n(-c4ccccc4)c(-c4ccc(C)cc4)nc3oc2c1,10,-2,-5,-2,5,nt,nt,nt
O=C1N=C(N2CCCCC2)S/C1=C\c1ccccc1F,6,3,-1,-1,-11,nt,nt,nt
O=C(c1ccc(S(=O)(=O)Nc2cccc(C(F)(F)F)c2)cc1)N1CCOCC1,12,2,58*,-2,-22,90*,0.61,18
O=C(COc1ncnc2sccc12)N1CCN(C(=O)c2ccco2)CC1,17,0,11,-4,0,nt,nt,nt
COc1ccc(C)cc1NC(=O)C/C(C)=N/NC(=O)Cc1cccc2ccccc12,9,-1,72*,-2,2,70*,-0.61,11
c1ccc2c(c1)NC1(CCCCCC1)n1c-2nc2ccccc21,15,7,9,-3,5,nt,nt,nt
COc1cccc(NC(=O)CN(Cc2ccccc2)S(C)(=O)=O)c1,2,4,50*,0,28,43,-0.27,nt
CCN(CC)C(=O)CN1CCC(c2nc3cc(C)c(C)cc3[nH]2)CC1,-2,4,nt,0,-10,nt,nt,nt
SMILES,OPRM1-OPRD1 inv,HTR5A ag,Hep lipid drop,OPRM1-OPRD1 ag,HTR5A inv ctr,Hep lipid conf,AML12 cytotox,AML12 tox ATP
CCN(CC)C(=O)CC(c1cc(OC)c(OC)c(OC)c1)c1c(OC)cc(OC)c2ccc(=O)oc12 (stereo not given),8,19,16,-1,-55,nt,nt,nt
COc1ccc(-c2cc(C(F)(F)F)nc(SCCC(=O)NCc3ccccc3)n2)cc1,10,1,62*,-2,-18,-6,0.13,nt
O=C(Nc1ccc(Br)cc1)c1cccc(OC(=S)N2CCOCC2)c1,0,7,54*,0,-18,89*,0.81,20
CCOc1ccc(CCNC(=O)CS(=O)Cc2nc(-c3ccc(OC)cc3)oc2C)cc1OCC (stereo not given),-3,0,76*,0,-2,81*,-0.47,11
Cc1ccc(C(C(=O)NC2CCCCC2)N(C(=O)c2csnn2)C2CCCC2)o1 (stereo not given),14,-2,52*,-3,6,81*,-0.24,13
COc1cccc(NC(=O)N2CCCC(C(=O)Nc3ccccc3OC)C2)c1 (stereo not given),4,1,nt,-1,-25,nt,nt,nt
CCCC(=O)Nc1cc2c3c(c1)C(C)C(=O)N3CCC2 (stereo not given),10,2,-14,-2,-5,nt,nt,nt
COc1ccc(C2(C)NC(=O)N(CC(=O)Nc3ccc4ccccc4c3)C2=O)cc1OC (stereo not given),10,14,nt,-2,-37,nt,nt,nt
Cc1oc2c(cc(NS(=O)(=O)c3ccc(C(C)C)cc3)c3ccccc32)c1C(=O)O,-5,1,6,1,-3,nt,nt,nt
CCOC(=O)CSc1c(-c2cccs2)[nH]c2ccccc12,-87,4,83*,14,-12,95*,-0.71,4
COc1cc(C#N)ccc1OC(=O)C1CCN(C(=O)c2ccc(F)cc2)CC1,13,-8,nt,-2,20,nt,nt,nt
COc1cccc(OC)c1C(=O)Nc1ccc(C(=O)c2ccncc2)cc1,-1,5,nt,0,-14,nt,nt,nt
O=C(Nc1nc(-c2ccccc2)cs1)C1CCCCN1S(=O)(=O)c1ccc(Cl)cc1 (stereo not given),-2,0,62*,0,14,91*,-0.081,2
Cc1cc(C)cc(NC(=O)CCC(=O)Nc2cc(C)on2)c1,-6,5,75*,1,-11,71*,-1.2,0
CCc1ccc(C(=O)CSc2nc3cc(S(=O)(=O)N4CCOCC4)ccc3n2CC)cc1,8,-2,115*,-2,-4,22,-0.57,nt
CC(NC(=O)[C@@H](C)NC(=O)[C@@H]1Cc2ccccc2CN1C(=O)OC(C)(C)C)c1ccccc1 (stereo not given in full),-2,3,68*,0,-14,76*,-0.24,13

# High-throughput results (PubChem BioAssay)
